The values that follow come from ChEMBL document CHEMBL1142998, “Structure-activity relationship study of tricyclic necroptosis inhibitors” (J Med Chem, 2007).

For orientation: EC50 means the concentration needed to bring the measured effect to its halfway point.

Molecules are shown by their SMILES. The source made the active and inactive calls. The calls are words filed in the database; no cut-off is given here.

The subject of one test is L929. Put plainly: Inhibition of TNF alpha-induced necroptosis in mouse L929 cells assessed as cell viability at 30 uM after 24 hrs. Type of test: functional, cell-based. The gist of the method: (§1)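 L929 cells, 100000 cells/mL, challenged with 10 ng/mL human TNF-α or 100 µM zVAD.fmk alongside compound at 30 µM or DMSO, 24 h, 37 °C, 5% CO2; final DMSO 0.5%, duplicates. Viability by luminescent ATP assay, corrected for nonspecific compound toxicity; mean % viability ± SD from two independent experiments.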
For the compound `CN1C(=O)N[C@H](Cc2c[nH]c3c(Cl)cccc23)C1=O` (racemic), the result was Active.

Turning to `COc1ccc([C@H]2[C@H]3CCc4ccc(OC)cc4C3=NN2C(C)=O)cc1`, the outcome was Active.

In another test the test system is Jurkat. Description: Inhibition of TNF alpha-induced necroptosis in FADD-deficient variant human Jurkat T cells assessed as cell viability after 24 hrs. Type of test: functional, cell-based. The gist of the method:
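FADD-deficient human Jurkat T cells at 500000 cells/mL exposed to 10 ng/mL human TNF-α plus compound at 11 concentrations (0.029–100 µM), each in duplicate, 24 h, 37 °C, 5% CO2; final DMSO 0.5%. ATP luminescence viability expressed relative to compound alone (TNF/compound signal ratio). EC50 from variable-slope sigmoid nonlinear regression; two independent experiments unless noted.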
As for `COc1ccc2c(c1)C1=NN(C(C)=O)[C@@H](c3ccc4c(c3)OCO4)[C@H]1CC2`, the concentration for a half-maximal effect (EC50) turned out to be 2.6 µM.

On to `COc1ccc([C@H]2[C@H]3CCc4ccc(F)cc4C3=NN2C(C)=O)cc1`, for which the EC50 turned out to be 0.28 µM.

For `COc1ccc2c(c1)C1=NN(C(C)=O)[C@@H](c3ccc4c(c3)OCCO4)[C@H]1CC2`, the half-maximal effective concentration (EC50) worked out at 2.1 µM.

Consider `CN1C(=O)N[C@H](Cc2c[nH]c3c(Cl)cccc23)C1=O` (racemic), for which the concentration giving a half-maximal response (EC50) came out at 0.21 µM.

Consider `COc1ccc2c(c1)C1=NN(C(C)=O)[C@@H](c3ccc(O)cc3)[C@H]1CC2`, for which the concentration giving a half-maximal response (EC50) was 5.9 µM.

As to `COc1ccc([C@H]2[C@H]3CCc4ccc([N+](=O)[O-])cc4C3=NN2C(C)=O)cc1`, the EC50 worked out at 3.5 µM.

For `COc1ccc([C@H]2[C@H]3CCc4ccccc4C3=NN2C(C)=O)cc1`, the EC50 worked out at 0.84 µM.

For `COc1ccc([C@H]2[C@@H]3CCc4ccc([N+](=O)[O-])cc4C3=NN2C(C)=O)cc1`, the EC50 is more than 100 µM.

With `COc1ccc([C@H]2[C@@H]3CCc4ccc(F)cc4C3=NN2C(C)=O)cc1`, the concentration giving a half-maximal response (EC50) was 2.7 µM.

Take `COc1ccc([C@H]2[C@H]3CCc4ccc(OC)cc4C3=NN2C(=O)COC(C)=O)cc1`: the EC50 is 3.1 µM.

For `CC(=O)N1N=C2c3cc(C)ccc3OC[C@H]2[C@@H]1c1ccc(F)cc1`, the EC50 is more than 100 µM.

For `COCC(=O)N1N=C2c3cc(OC)ccc3CC[C@@H]2[C@@H]1c1ccc(OC)cc1`, the concentration for a half-maximal effect (EC50) came to 0.44 µM.

For the compound `COc1ccc2c(c1)C1=NN(C(C)=O)[C@@H](c3ccc(F)cc3)[C@@H]1CC2`, the half-maximal effective concentration (EC50) was found to be 3.7 µM.

Consider `COc1ccc([C@H]2[C@H]3C[C@H](N)c4ccc(OC)cc4C3=NN2C(C)=O)cc1`, for which the 50% effective concentration (EC50) worked out at 1.2 µM.

As for `COc1ccc([C@H]2[C@H]3CCc4c(OC)cccc4C3=NN2C(C)=O)cc1`, the concentration giving a half-maximal response (EC50) was more than 100 µM.

Turning to `COc1ccc2c(c1)C1=NN(C(C)=O)[C@@H](c3ccc(F)cc3)[C@H]1CC2`, the concentration for a half-maximal effect (EC50) came out at 0.96 µM.

In the case of `COc1ccc2c(c1)CC[C@H]1C2=NN(C(C)=O)[C@H]1c1ccc(F)cc1`, the half-maximal effective concentration (EC50) was more than 100 µM.

Take `CC(=O)N1N=C2c3cc(C)ccc3OC[C@@H]2[C@@H]1c1ccc(F)cc1`: the EC50 turned out to be 11.6 µM.

As to `COc1cc2c(cc1OC)C1=NN(C(C)=O)[C@@H](c3ccc(F)cc3)[C@H]1CC2`, the EC50 was more than 100 µM.

As to `CC(=O)N1N=C2c3cc(O)ccc3CC[C@@H]2[C@@H]1c1ccc(O)cc1`, the EC50 was more than 100 µM.

Turning to `COc1ccc2c(c1)C1=NN(C(C)=O)[C@@H](c3ccccc3OC)[C@H]1CC2`, the EC50 was more than 100 µM.

Take `COc1ccc([C@H]2[C@H]3CCc4ccc(OCCN5CCOCC5)cc4C3=NN2C(C)=O)cc1`: the EC50 was more than 50 µM.

In the case of `COc1ccc([C@H]2[C@H]3CCc4ccc(OCc5ccccc5)cc4C3=NN2C(C)=O)cc1`, the half-maximal effective concentration (EC50) came to 5 µM.

On to `COc1ccc([C@H]2[C@H]3CCc4ccc(OC)cc4C3=NN2C(N)=S)cc1`, for which the EC50 is 8.8 µM.

With `COc1ccc([C@H]2[C@H]3C[C@H](N(C)C)c4ccc(OC)cc4C3=NN2C(C)=O)cc1`, the concentration for a half-maximal effect (EC50) turned out to be 5.1 µM.

With `COc1ccc2c(c1)C1=NN(C(C)=O)[C@@H](c3cccc(F)c3)[C@H]1CC2`, the EC50 worked out at 0.68 µM.

As for `COc1ccc2c(c1)C1=NN(C(C)=O)[C@@H](c3ccc([N+](=O)[O-])cc3)[C@H]1CC2`, the EC50 worked out at 1.8 µM.

For the compound `CCN1N=C2c3cc(OC)ccc3CC[C@@H]2[C@@H]1c1ccc(OC)cc1`, the EC50 is more than 100 µM.

`COc1ccc([C@H]2[C@H]3CCc4ccc(OC)cc4C3=NN2C=O)cc1`: the half-maximal effective concentration (EC50) was determined as 0.92 µM.

Turning to `COc1ccc2c(c1)C1=NN(C(C)=O)[C@@H](c3ccc(SC)cc3)[C@H]1CC2`, the EC50 is 1.1 µM.

For the compound `COc1ccc([C@H]2[C@H]3CCc4ccc(OC)cc4C3=NN2C(N)=O)cc1`, the 50% effective concentration (EC50) turned out to be 4.3 µM.

In the case of `COc1ccc2c(c1)C1=NN(C(C)=O)[C@@H](c3ccc(OCc4ccccc4)cc3)[C@H]1CC2`, the EC50 was more than 100 µM.

As for `COc1ccc2c(c1)CC[C@@H]1C2=NN(C(C)=O)[C@H]1c1ccc(F)cc1`, the half-maximal effective concentration (EC50) is more than 100 µM.

For the compound `CNC(=S)N1N=C2c3cc(OC)ccc3CC[C@@H]2[C@@H]1c1ccc(OC)cc1`, the concentration for a half-maximal effect (EC50) came out at 7.9 µM.

Consider `CCC(=O)N1N=C2c3cc(OC)ccc3CC[C@@H]2[C@@H]1c1ccc(OC)cc1`, for which the EC50 was 0.15 µM.

With `COc1ccc2c(c1)C1=NN(C(C)=O)[C@@H](c3ccc(F)cc3)[C@H]1CO2`, the EC50 came to 4.8 µM.

In the case of `CC(=O)N1N=C2c3ccccc3CC[C@@H]2[C@@H]1c1ccc(F)cc1`, the EC50 turned out to be 5.4 µM.

On to `COc1ccc([C@H]2[C@H]3CCc4ccc(OC)cc4C3=NN2C(=N)N)cc1`, for which the EC50 is more than 100 µM.

With `COc1ccc([C@H]2[C@H]3CCc4cccc(OC)c4C3=NN2C(C)=O)cc1`, the EC50 was more than 50 µM.

For a further test, the system named is L929. Description: Inhibition of zVAD.fmk-induced necroptosis in mouse L929 cells assessed as cell viability at 30 uM after 24 hrs. It counts as functional, cell-based. Summed up: as §1
As to `CN1C(=O)N[C@H](Cc2c[nH]c3c(Cl)cccc23)C1=O` (racemic), the outcome was Active.

As for `COc1ccc([C@H]2[C@H]3CCc4ccc(OC)cc4C3=NN2C(C)=O)cc1`, the result was inactive.
